Data on 14 compounds can be found in ChEMBL document CHEMBL1135390, “Inotropic activity of hydroindene amidinohydrazones” (2002).

Usually Emax stands for the greatest response seen or fitted, relative to the assay's reference.

The species named for experiment [1] is Cavia porcellus. As to the kind of experiment: Inotropic activity on cardiac frequency on spontaneously beating guinea pig right atria, (from basal frequency). In kind it is functional, Heart. In outline:
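Isolated guinea pig right atrium, beating spontaneously, in oxygenated (95% O2/5% CO2) Tyrode-type solution at 34 °C. Resting tension 1 g, 60 min equilibration. Rate recorded isometrically via force transducer. Cumulative concentrations 10^-7 to 5×10^-4 M added at 30 min intervals, from DMSO stock (1% DMSO final in bath). Expressed as % of pre-drug control. Mean of at least five experiments.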

The species entered for experiment [2] is Cavia porcellus. As to the kind of experiment: Inotropic activity on electrically driven isolated Guinea pig atria. In kind it is functional. In outline: (§1)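 Isolated guinea pig left atrium paced at 1 Hz via bipolar platinum electrodes (1 ms pulses, twice threshold voltage), in oxygenated (95% O2/5% CO2) Tyrode-type solution at 34 °C. Resting tension 1 g, 60 min equilibration. Isometric contraction amplitude measured. Cumulative 10^-7 to 5×10^-4 M at 30 min intervals, 1% DMSO final. Expressed as % of pre-drug control. Mean of at least five experiments.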

The species named for experiment [3] is Cavia porcellus. Nature of the experiment: Inotropic activity on electrically driven isolated Guinea pig left atria, (from basal force). The format is functional. In short, it runs like this:
as §1

[4] abbreviates: Cavia porcellus, Heart, read-out: Emax.
Where [5] appears, read: Cavia porcellus, read-out: Emax.

In the case of `C[C@]12CC/C(=N\N=C(N)N)C=C1CC[C@@H]2CN1C(=O)c2ccccc2C1=O`, the Emax in the experiment filed under Cavia porcellus [1] (setting [4]) is -18%; in the experiment filed under Cavia porcellus [3] (setting [5]) it was 86%. Moreover, the “concentration at Emax” value in the experiment listed under Cavia porcellus [2] is given as 0.1 mM.
The like results for `COC(=O)/C=C/[C@H]1CCC2=C(C)/C(=N/N=C(N)N)CC[C@@]21C` were, in that order, -0.2%, -41% and 0.3 mM.
Consider `CC1=C2CC[C@H](/C=N/N=C(N)N)[C@@]2(C)CC/C1=N\N=C(N)N`, for which the Emax in the experiment listed under Cavia porcellus [1] (setting [4]) was 4.2%; in the experiment listed under Cavia porcellus [3] (setting [5]), 108%. Also, the “concentration at Emax” value in the experiment filed under Cavia porcellus [2] is given as 0.3 mM.
The like results for `CC1=C2CC[C@@H](/C=N/N=C(N)N)[C@@]2(C)CC/C1=N\N=C(N)N` were, in that order, 33.7%, 129% and 0.3 mM.
Turning to `C[C@]12CC/C(=N\N=C(N)N)C[C@@]1(O)CC[C@@H]2/C=N/N=C(N)N`, the results for the Emax in the experiment filed under Cavia porcellus [1] (setting [4]) and in the experiment listed under Cavia porcellus [3] (setting [5]) were -15% and -59%, respectively. Moreover, the “concentration at Emax” value in the experiment listed under Cavia porcellus [2] was found to be 0.3 mM.
Regarding `COC(=O)/C=C\[C@H]1CCC2=C/C(=N/N=C(N)N)CC[C@@]21C`, the Emax was -54% in the experiment filed under Cavia porcellus [1] (setting [4]) and -76% in the experiment filed under Cavia porcellus [3] (setting [5]). The “concentration at Emax” value in the experiment filed under Cavia porcellus [2] was found to be 0.3 mM.
For the compound `C[C@]12CC/C(=N\N=C(N)N)C=C1CC[C@@H]2/C=N/N=C(N)N` (stereo in doubt; 3), the Emax in the experiment filed under Cavia porcellus [1] is recorded as -5.4%; in the experiment filed under Cavia porcellus [3], 132%.
For the compound `C[C@]12CC[C@H]3[C@@H](CC[C@]4(O)C[C@@H](O)CC[C@]34C=O)[C@@]1(O)CC[C@@H]2C1=CC(=O)OC1` [STROPHANTHIDIN], the figures for the Emax in the experiment listed under Cavia porcellus [1] (setting [4]) and in the experiment filed under Cavia porcellus [3] (setting [5]) were 80.4% and 122%, respectively. Besides, the “concentration at Emax” value in the experiment filed under Cavia porcellus [2] is reported as 0.001 mM.
For `C[C@]12CC/C(=N\N=C(N)N)C=C1CC[C@@H]2CN` the same measures were -16%, 46% and 0.3 mM.
For `C[C@H]1O[C@@H](O[C@H]2[C@@H](O)C[C@H](O[C@H]3[C@@H](O)C[C@H](O[C@H]4CC[C@@]5(C)[C@H](CC[C@@H]6[C@@H]5C[C@@H](O)[C@]5(C)[C@@H](C7=CC(=O)OC7)CC[C@]65O)C4)O[C@@H]3C)O[C@@H]2C)C[C@H](O)[C@@H]1O` [DIGOXIN] the same measures were -28.3%, 103% and 0.001 mM.
For `C[C@]12CC/C(=N\N=C(N)N)C=C1CC[C@@H]2/C=C/[N+](=O)[O-]` the same measures were -1.7%, 128% and 0.3 mM.
For `C[C@]12CC/C(=N\N=C(N)N)C=C1CC[C@@H]2CO`, the results for the Emax in the experiment filed under Cavia porcellus [1] (setting [4]) and in the experiment listed under Cavia porcellus [3] (setting [5]) were 22% and -47%, respectively. Moreover, in the experiment filed under Cavia porcellus [2], the “concentration at Emax” value worked out at 0.3 mM.
Turning to `C[C@]12CC/C(=N\N=C(N)N)C=C1CC[C@@H]2/C=N/N=C(N)N` (stereo in doubt; 30), the Emax is -5.1% in the experiment listed under Cavia porcellus [1] and 170% in the experiment listed under Cavia porcellus [3]. Also, the “concentration at Emax” value in the experiment listed under Cavia porcellus [2] was found to be 0.3 mM.
Turning to `COC(=O)/C=C/[C@H]1CCC2=C/C(=N/N=C(N)N)CC[C@@]21C`, the Emax in the experiment filed under Cavia porcellus [1] (setting [4]) is 13.2%; in the experiment filed under Cavia porcellus [3] (setting [5]), -67%. In the experiment filed under Cavia porcellus [2], the “concentration at Emax” value was 0.3 mM.
